Test [1] concerns the target T1, Adenosine receptor A1 (Rattus norvegicus) (UniProt P25099).
T1 sequence (whole entry): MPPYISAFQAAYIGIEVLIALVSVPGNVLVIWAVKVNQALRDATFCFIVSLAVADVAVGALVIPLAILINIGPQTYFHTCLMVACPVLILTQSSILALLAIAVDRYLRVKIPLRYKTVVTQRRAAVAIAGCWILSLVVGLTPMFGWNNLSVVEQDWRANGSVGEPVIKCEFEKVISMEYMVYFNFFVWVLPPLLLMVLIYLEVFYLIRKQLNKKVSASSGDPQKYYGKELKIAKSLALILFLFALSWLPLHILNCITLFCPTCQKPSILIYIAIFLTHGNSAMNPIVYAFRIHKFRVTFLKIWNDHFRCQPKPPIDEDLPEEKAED
Put plainly: Inhibition of rat adenosine A1 receptor at 1 uM. The method, boiled down:
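Single-concentration screen measured as percent inhibition of [3H]CCPA (0.5 nM) binding to rat cortical membranes, run at room temperature for 90 min with 2.5% DMSO final. Nonspecific binding was defined with 2-chloroadenosine. Separation was by GF/B filtration, with scintillation counting of bound radioactivity.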

For another test, the target named is T2, Adenosine receptor A1 (Rattus norvegicus, UniProt P25099).
T2 sequence (P25099 whole entry): T1 sequence (whole entry)
Description: Displacement of [3H]CCPA from rat adenosine A1 receptor. The method, boiled down:
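Rat brain cortical membranes (from frozen rat brains) were incubated with [3H]CCPA at 0.5 nM at room temperature for 90 min. Compounds were added from DMSO stocks, giving 2.5% DMSO final. 2-Chloroadenosine defined nonspecific binding. Bound radioactivity was separated by GF/B filtration and counted by scintillation. Compounds giving over 20% inhibition in the single-concentration screen were tested at six concentrations to derive Ki.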
(Loss of bound radioactivity is the signal in a displacement assay; it reports binding, not function.)

Usually inhibition stands for the percentage by which the read-out fell short of the control. The low end stands for little suppression, the high end for strong suppression. What is called Ki is a measure of affinity in units of concentration, obtained from inhibition or displacement. Higher therefore signals lower affinity.

In the case of `CCc1nc2sc3c(c2c2n[nH]c(=S)n12)CCCC3`, the inhibition in test [1] is 56%. On Adenosine receptor A1, this compound had a Ki of 1170 nM. In turn, `Cc1sc2nc(C)n3c(=S)[nH]nc3c2c1C` showed an inhibition in test [1] of 4%. On the same count and under the same terms, with `S=c1[nH]nc2c3c4c(sc3nc(-c3ccncc3)n12)CCCC4` the figure was 0%; with `CCCc1nc2sc(C)c(C)c2c2n[nH]c(=S)n12`, 13%. With `Cc1nc2sc3c(c2c2n[nH]c(=S)n12)CCCC3`, the inhibition in test [1] was 26%. In addition, the Ki on Adenosine receptor A1 was found to be 4400 nM. Compound `Cc1sc2nc(C(=O)c3ccccc3)n3c(=S)[nH]nc3c2c1C` came in with an inhibition in test [1] of 0%. In turn, `Cc1sc2nc(-c3ccccc3)n3c(=S)[nH]nc3c2c1C` returned an inhibition in test [1] of 0%.

`CCc1nc2sc(C)c(C)c2c2n[nH]c(=S)n12` yielded an inhibition in test [1] of 21%. Moreover, at Adenosine receptor A1, affinity was put at a Ki of 2100 nM. As to `CCCc1nc2sc3c(c2c2n[nH]c(=S)n12)CCCC3`, the inhibition in test [1] is 0%. In test [1], `O=C(c1ccccc1)c1nc2sc3c(c2c2n[nH]c(=S)n12)CCCC3` gave an inhibition of 0%. Same read-out and setting: under `S=c1[nH]nc2c3c4c(sc3nc(-c3ccccc3)n12)CCCC4` stands 0%.
